In the EternaBench riboswitch data:

System: MS2 coat protein
Assay: apparent Kd, MS2 coat protein; higher = weaker binding; RNA-MaP array; FMN 200 µM where present
How it was run: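 Binding was read on Illumina sequencing-chip clusters where stalled E. coli RNA polymerase had transcribed each design. A titration of SNAP-549-labelled MS2 coat protein began at 0.7 or 1.5 nM and doubled to 3 µM, once without ligand and once with constant ligand, in 100 mM Tris-HCl pH 7.5, 80 mM KCl, 4 mM MgCl2, BSA, DTT, yeast tRNA and Tween-20. The apparent Kd is the median of filtered per-cluster binding-curve fits, based on green signal normalised to red-channel RNA signal and control-cluster median Fmax.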

[1] = designed as: ON switch for flavin mononucleotide, no ligand
[2] = ligand present: flavin mononucleotide, designed as: ON switch for flavin mononucleotide
[3] = designed as: OFF switch for flavin mononucleotide, no ligand
[4] = ligand present: flavin mononucleotide, designed as: OFF switch for flavin mononucleotide

| Sequence | apparent Kd [1] [nM] | apparent Kd [2] [nM] | apparent Kd [3] [nM] | apparent Kd [4] [nM] |
| --- | --- | --- | --- | --- |
| AGAUAACACCAGAAGGACAUGAGGAUCACCCAUGUAGGAUAUGGGCAUCACUCGAGAAAGAAACGACCAAAAGGACACGUGGUC | 177 | 13.4 | – | – |
| AGAUACAACCAGAAGGACAUGAGGAUCACCCAUGUAGGAUAUGGGUUACACGUUCCUGUGAAUUGUAACGACGCUACGAAGAGU | 113 | 12.3 | – | – |
| AGAUCACAAAUUUGGGAUAGUAGUACAGAAGGCACGGAAGUACAUGAGGAUCACCCAUGUGUGGGUGAGGAUAUGUACUCACUA | 217 | 14 | – | – |
| AGAUCGAUUGUGAGGAUAUUGACCGGACGACCCAUCGAGAAGGCACAUGAGGAUCACCCAUGUGAGUCGGUUUA | – | – | 14.9 | 18.2 |
| AGAUGCUCGAGUCGACAUGAGGAUCACCCAUGUACAGUUAGUGAGGAUAUCUGAGACACAUAGUAGGAGAAGGCGCGAACGUGA | – | – | 84.4 | 192 |
| AGAUGGCGAGGAUAUACAUGAGGAUCACCCAUGUGAAGAAUAAUAGUGAGGAAGAAAAGUAGAAGGCGCUGUCA | – | – | 45.5 | 209 |
| AGCAAGUAUACAUGAGGAUCACCCAUGUUUGAUAGGGUUUUCAGAAGGUACAAUUUGAGAUAGAGUAAGGAUAUGAAAUAUGCG | 182 | 56.3 | – | – |
| AGCAUGGUAGGAUAUACGGAGCAUUAGGGUUUGUUAUGUGGACAUGAGGAUCACCCAUGUAGAAGGGCCGUGCA | – | – | 38.6 | 60 |
| AGCGAGGCAGGAUAUACAUGAGGAUCACCCAUGUGCUUGCAUGGCGUGGAAUGUCGAGGUAGAAGGGCCAUGCC | – | – | 21.3 | 26.1 |
| AGCGCGGUCCACUUGGACGCCUACGAGGAUAUCCCGUCACAUGAGGAUCACCCAUGUAGGCGCAUGGAGAAGGCGUAGAAAUCA | 152 | 13.7 | – | – |
| AGCGCGGUCUCGCAGGAUAUCCACAAUCCUACAUGAGGAUCACCCAUGUCGCUGCAGGAUAUUAGGGAGAAGGGUGAUGCCGCGC | 34.5 | 20.7 | – | – |
| AGCGGCGCAGACCACCGCAAAACCAGAAGGACAUGAGGAUCACCCAUGUAACAAAACAGGGCGGUGUAGGAUAUGGCAGACCCA | – | – | 8.87 | 7.71 |
| AGCUACGUUUCGUAGCAGCUAGGUGAGGAUAUUCAAUUUUUCACAUGAGGAUCACCCAUGUAAAAGAAGAAGGCGCCUAGAAAG | 4.28 | 4.25 | – | – |
| AGCUACGUUUCGUAGCAGUGUCAUCGAGAAGGCCCUGACAUGAGGAUCACCCAUGUUGUUACAUGGGAGGAUAUCGAUGAUACG | 12.2 | 4.68 | – | – |
| AGCUAGAGAGGAUAUACGUGGAAAAAAAAAGUCUGAUCCCUACAUGAGGAUCACCCAUGUAGAAGGCUCUGGCA | – | – | 30.9 | 15.1 |
| AGCUAGGCAGGAUAUACGUAAAUGUCGAAAGACGUAUUGGGACAUGAGGAUCACCCAUGUAGAAGGGUCUAGCA | – | – | 37.6 | 123 |
| AGCUAGUACCGAGGAUAUACAUACAUGAGGAUCACCCAUGUAUACAUGAAUUAAUGAGACUACAUGUAGAAGGCGGUACUAGCA | 69.1 | 16 | – | – |
| AGCUAGUCAGGAUAUACGAACAUGUCAAAAGACGUGAACCCACAUGAGGAUCACCCAUGUAGAAGGGACUAGCA | – | – | 26 | 65.7 |
| AGCUAUUACGAAGGAUAUUCUGACAUGAGGAUCACCCAUGUCUUCAUGAUUUAUUGUGAUCACAUGAAGAAGGUCGUACUAACA | 198 | 48.3 | – | – |
| AGCUGACGAGGAUAUACAUGAGGAUCACCCAUGUUGGUUCAGCGACUUCGGUCGCAAUGUAGAAGGCGUCAGCU | – | – | 450 | 327 |
| AGCUGGUGACAGCAUCGAGCUAAACAUGAGGAUCACCCAUGUAGAAGGCUGUACGGUUACCGUACAGAGGAUAUACAAAGCUCG | – | – | 6.06 | 7.17 |
| AGCUGUGGCCGAGGAUAUCUAACAAUCCCAACCGAAAUAUAAUCGGACAUGAGGAUCACCCAUGUAGAGAAGGCGGUCUCAGCA | – | – | 208 | 329 |
| AGCUGUGGCCGAGGAUAUCUGACUUCAAUAACCGAAAUAUAAUCGGACAUGAGGAUCACCCAUGUAGAGAAGGCGGUCUCAGCA | – | – | 17.1 | 24.9 |
| AGCUGUGGCCGAGGAUAUCUGUUUCAUAAAACCGAAAUAUAAUCGGACAUGAGGAUCACCCAUGUAGAGAAGGCGGUCUCAGCA | – | – | 16.6 | 14.9 |
| AGCUGUGGCCGAGGAUAUGCUACUUCAAUAACCGAAAUAUAAUCGGACAUGAGGAUCACCCAUGUAGAGAAGGCGGUCUCAGCA | – | – | 14 | 11 |
| AGGAAACAUGAGGAUCACCCAUGUAAAAAUAUGGGAGGAUAUGCGAAAAGAAACAAAGAAGCAGAAGGCCUAAGAA | 89.8 | 23.1 | – | – |
| AGGAAACAUGAGGAUCACCCAUGUGAGGAUAUUUGAAAGAAAAGAAAAGAAAGAAGAAGAAGAAGGCACAAGAA | – | – | 32.4 | 35.5 |
| AGGAGAAAUGUAGGAUAUGUAUAUAUAUAUGGGCAAAGCGCAUAUAUAUAUACAGAAGGACAUGAGGAUCACCCAUGUUUCCCU | – | – | 11.4 | 13.5 |

| Sequence | apparent Kd [1] [nM] | apparent Kd [2] [nM] | apparent Kd [3] [nM] | apparent Kd [4] [nM] |
| --- | --- | --- | --- | --- |
| AGGAGGUCAGGAUAUGCAUGGCGGGACUUGCGUCGUGGCGUGCAGAAGGGACAUGAGGAUCACCCAUGUGGAGA | – | – | 86.1 | 220 |
| AGGAUAGGAAAAUUUGUCCAUUGUACAGAAGGCCAACAUGAGGAUCACCCAUGUAAGAAAAGGAUGGAGGAUAUGUAUAGGGCC | 37.6 | 10.6 | – | – |
| AGGCCACAAGGAUAUACAUGAGGAUCACCCAUGUAGAAAGACGUGUGGUCAUGUUCGAGUAGAAGGUGUAGCGG | – | – | 12.9 | 12.7 |
| AGGCGGGUAGGAUAUAUUUUCGUCAACAUGAGGAUCACCCAUGUGUCCUGAAGUGAUAUCAUAGAAGGGCCCAGCU | – | – | 25.4 | 33.8 |
| AGGGAGGAAGCUGAGGAUAUCGUAAGGAGGACAUGAGGAUCACCCAUGUGUGUGGAAUUGGAGGACGAGAAGGCAGAGGAGUGGG | 31.5 | 36 | – | – |
| AGGGCGGGAGGAUAUCCAAUAUAUGACAUGAGGAUCACCCAUGUUUCCACUCGUACCUCCGGAGAAGGCCCGCCCA | – | – | 24.4 | 22.3 |
| AGGUAAACCACAGGAUAUGGCUAGCAUAGCUAGCCAGAAGGGUGGUCGAAACCAUGUAAAUACAUGAGGAUCACCCAUGUAUCC | 566 | 75.3 | – | – |
| AGGUAACAUGAGGAUCACCCAUGUCAGGAUAUCAUGAAGAGUAGAUUAGAGGAGAGGUUGAGAAGGGACUAUAU | – | – | 59.9 | 35.3 |
| AGGUAAGACUUAAUUGUGCUGGUGAGAAGGCAAAUGGUUGUGACCAACAUGAGGAUCACCCAUGUUGAGGAUAUCAUCGGUAUC | – | – | 86.2 | 361 |
| AGGUAAGAGUUAAUUGUGACGGUGAGAAGGCAAUAGUUUGUGACCGACAUGAGGAUCACCCAUGUUGAGGAUAUCACCACCUAC | – | – | 9.59 | 40.1 |
| AGGUGAGCUCGAUGGCGACAUGAGGAUCACCCAUGUACGAUCAGAAGGGCUCGGGCAAGAAGUGGGCAGGAUAUGGUCGGUGCC | – | – | 3.88 | 4.51 |
| AGUAACAGAGGAUAUACUAUUUUAUGUGUUUAUUAUUUUGAACAUGAGGAUCACCCAUGUAGAAGGCUGAAUAA | – | – | 27 | 30.1 |
| AGUAACAGAGGAUAUACUGUUUUAUGUGUUUGUUAUUUUAAACAUGAGGAUCACCCAUGUAGAAGGCUGAAUAA | – | – | 24.3 | 23.4 |
| AGUAAGAUGCAGAAGGUGUCAGCGAGAGCUACGACAUGAGGAUCACCCAUGUACUAGAUAGAGUACAAGGAUAUGCAUCUUACA | 729 | 35.1 | – | – |
| AGUAAGAUGCAGAAGGUGUCAGCGAGAGCUGCGACAUGAGGAUCACCCAUGUACCGGUGACGGUACAAGGAUAUGCAUCUUACA | 882 | 360 | – | – |
| AGUAAGAUGCAGAAGGUGUCAGCGAGAGCUGCGACAUGAGGAUCACCCAUGUACUAGUGAGAGUACAAGGAUAUGCAUCUUACA | 313 | 45.7 | – | – |
| AGUAAGAUGCAGAAGGUGUUAGCUAGAGCUACGACAUGAGGAUCACCCAUGUACUAGAAACAGUACAAGGAUAUGCAUCUUACC | 18.9 | 6.52 | – | – |
| AGUAAGUUUGAGAAGGUGAAGUGGAAACAUGAGGAUCACCCAUGUAUUAGGAAGCCUGGUUUUGUCAAGGAUAUCGGGUUUACA | 17.9 | 16.5 | – | – |
| AGUACCAUGUAGAAGGGAUAUCUGAUUCAGAUAUCAGGAUAUACAUGAGGAUCACCCAUGUAAAUGUACUGCACGAAAGUGCAA | – | – | 18 | 37.9 |
| AGUACUACAGGAUAUACAUGAGUGAUACUCAUAUACCUACUACAUGAGGAUCACCCAUGUAGAAGGGUAGUACA | – | – | 14.9 | 11.7 |
| AGUAUGCGGCAGGAUAUCCAUCCGCGAAAAGGUGGAGAAGGGCUGACAUGAGGAUCACCCAUGUGCGUUUUGUA | – | – | 56 | 40 |
| AGUCGGAGCAGAGGAUAUAUACAUGAGGAUCACCCAUGUAAAUGAAUAAGCUGGAAACAGCAUGUAUAGAAGGCUGCUCCGACA | – | – | 45.6 | 125 |
| AGUCUGCGAGGAUAUACAUGAGGAUCACCCAUGUGCGAGAUACUAGUGAGGUCGAUUGGUAGAAGGCGCGGACA | – | – | 111 | 66.1 |
| AGUGCUAUGUAGAAGGCAGAUCUGAUUCAGAUCUGAGGAUAUACAUGAGGAUCACCCAUGUUAUGCACCAGCACGAGAGUGCAG | – | – | 9.24 | 22.6 |
| AGUGUCAUCGAGAAGGCCUCAUGGACAUGAGGAUCACCCAUGUAAAAUGGGAGGAUAUCGAUGAUACAGCUACGUUUCGUAGCA | 226 | 69.7 | – | – |
| AGUGUCAUCGAGAAGGCCUUAAGAACAUGAGGAUCACCCAUGUAACAUGGGAGGAUAUCGAUGAUACAGCUACGUUUCGUAGCA | 12.4 | 5.21 | – | – |
| AGUGUGUGGCAGGAUAUUCCGGUCGUUGGUCGGGAAGAAGGGUCUACAUGAGGAUCACCCAUGUGACCGGUUGA | – | – | 25.6 | 25.6 |
